Measurements as given in paper PMC11064185 (ACS Omega, 2024).

What was measured:
[1] = molecular target: Saccharomyces cerevisiae α-glucosidase (Saccharomyces cerevisiae, UniProt P53341); test: α-glucosidase inhibition assay; type: biochemical
α-glucosidase = α-glucosidase (Saccharomyces cerevisiae, UniProt P53341); test: affinity ultrafiltration UPLC–Q-TOF–MS/MS screening, binding rate; details: peak area reduction in CGB extract after ultrafiltration
Method in brief: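 95% ethanol reflux extract of whole herb: three 3 h extractions at 1:13 m/v, then concentrated and dried. Extract incubated with yeast α-glucosidase and ultrafiltered on a 10 kDa membrane. Bound ligands released from the retentate with methanol and identified by UPLC-Q-TOF-MS/MS.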

Chain of α-glucosidase (P53341 whole entry): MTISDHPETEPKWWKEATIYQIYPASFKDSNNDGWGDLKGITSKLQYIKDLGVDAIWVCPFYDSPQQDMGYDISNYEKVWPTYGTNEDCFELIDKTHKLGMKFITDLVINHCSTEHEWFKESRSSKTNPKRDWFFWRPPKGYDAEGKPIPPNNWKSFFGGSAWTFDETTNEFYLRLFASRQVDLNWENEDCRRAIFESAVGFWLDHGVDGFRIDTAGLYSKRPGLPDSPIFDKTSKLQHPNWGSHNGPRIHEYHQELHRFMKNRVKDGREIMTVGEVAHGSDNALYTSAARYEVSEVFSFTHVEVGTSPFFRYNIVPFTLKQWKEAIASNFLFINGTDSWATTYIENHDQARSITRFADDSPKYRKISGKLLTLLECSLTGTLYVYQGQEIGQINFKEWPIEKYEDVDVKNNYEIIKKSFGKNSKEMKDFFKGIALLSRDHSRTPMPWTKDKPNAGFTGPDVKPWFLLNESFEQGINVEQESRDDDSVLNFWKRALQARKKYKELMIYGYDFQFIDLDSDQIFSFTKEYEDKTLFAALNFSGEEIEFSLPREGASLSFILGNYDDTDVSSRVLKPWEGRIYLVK
Chain of Saccharomyces cerevisiae α-glucosidase (P53341 whole entry): as above

Row | SMILES | IC50 [1] [µM] | AD (affinity degree, binding rate to α-glucosidase) (α-glucosidase) [%]
1 | COc1c(-c2ccc(O)c(O)c2)oc2cc(O)cc(O)c2c1=O [3-O-methylquercetin] | 436.35 ± 0.01 | 17.2
2 | O=c1c(O[C@@H]2O[C@H](CO)[C@H](O)[C@H](O)[C@H]2O)c(-c2ccc(O)c(O)c2)oc2cc(O)cc(O)c12 [hyperoside] | 1072.4 ± 0.54 | 23.4
3 | O=c1c(O)c(-c2ccc(O)c(O)c2)oc2cc(O)cc(O)c12 [quercetin] |  | 12.4
